Measurements published in ChEMBL document CHEMBL1128374, “Preparation and in vitro activities of ethers of [D-serine]8-cyclosporin” (J Med Chem, 1995).
≈ marks a conversion by molar mass, not a printed value. Values belong to the molecule of their own block, whether it stands above or below them.

Assays:
Format in all cases: functional
Mus musculus [1] = species: Mus musculus; assay: In vitro efficacy to suppress lymphocyte proliferation as measured by the incorporation of a labeled precursor ([3H]- thymidine) into DNA in Mixed Lymphocyte reaction (MLR).
Outline: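 Cells from spleens of female CBA mice aged 8–10 weeks (ca. 5 x 10^5). Compounds made up at 20 mg/mL in 9:1 (v/v) ethanol/Tween 80, then diluted in saline before adding to medium. Four concentrations per compound across 1.8–1000 ng/mL, in triplicate cultures. IC50 is the calculated concentration giving 50% inhibition of proliferation. Cyclosporin A run in parallel as control.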

Mus musculus [2] = species: Mus musculus; assay: In vitro efficacy on humoral immune response by Mishell-Dutton assay (MD).
Outline: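 Spleen lymphocytes from female OF1 mice (ca. 10 x 10^6) cultured 3 days with sheep erythrocytes (ca. 30 x 10^6) and test compound. Cells then plated on agar with fresh erythrocytes; plaques form by complement lysis. Read-out is the count of antibody-producing plaque-forming cells. Cyclosporin A run in parallel.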

Mus musculus [3] = species: Mus musculus; assay: In vitro inhibition of interleukin-2 (IL-2) production induced by stimulating lymphocytes derived from mouse spleens with the […]; details: Spleen
Outline: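 Compounds added with concanavalin A to the primary culture; supernatants collected at 48 h. IL-2 content measured by growth of IL-2-dependent CTLL cells, read as tritiated thymidine incorporation after 48 h. IC50 determined, with cyclosporin A run in parallel.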

SMILES: C/C=C/C[C@@H](C)[C@@H](O)[C@H]1C(=O)N[C@@H](CC)C(=O)N(C)CC(=O)N(C)[C@@H](CC(C)C)C(=O)N[C@@H](C(C)C)C(=O)N(C)[C@@H](CC(C)C)C(=O)N[C@@H](C)C(=O)N[C@H](COC/C=C/COC(C)=O)C(=O)N(C)[C@@H](CC(C)C)C(=O)N(C)[C@@H](CC(C)C)C(=O)N(C)[C@@H](C(C)C)C(=O)N1C
IC50 (Mus musculus [1]): 0.04 µg/mL (≈ 0.0301 µM)
IC50 (Mus musculus [2]): 0.04 µg/mL (≈ 0.0301 µM)

SMILES: C/C=C/C[C@@H](C)[C@@H](O)[C@H]1C(=O)N[C@@H](CC)C(=O)N(C)CC(=O)N(C)[C@@H](CC(C)C)C(=O)N[C@@H](C(C)C)C(=O)N(C)[C@@H](CC(C)C)C(=O)N[C@@H](C)C(=O)N[C@H](COCC(=O)OC(C)C)C(=O)N(C)[C@@H](CC(C)C)C(=O)N(C)[C@@H](CC(C)C)C(=O)N(C)[C@@H](C(C)C)C(=O)N1C
IC50 (Mus musculus [1]): 0.1 µg/mL (≈ 0.0758 µM)
IC50 (Mus musculus [2]): 0.725 µg/mL (≈ 0.55 µM)

SMILES: C/C=C/C[C@@H](C)[C@@H](O)[C@H]1C(=O)N[C@@H](CC)C(=O)N(C)CC(=O)N(C)[C@@H](CC(C)C)C(=O)N[C@@H](C(C)C)C(=O)N(C)[C@@H](CC(C)C)C(=O)N[C@@H](C)C(=O)N[C@H](COC/C=C/CBr)C(=O)N(C)[C@@H](CC(C)C)C(=O)N(C)[C@@H](CC(C)C)C(=O)N(C)[C@@H](C(C)C)C(=O)N1C
IC50 (Mus musculus [1]): 0.09 µg/mL (≈ 0.0666 µM)
IC50 (Mus musculus [2]): 0.24 µg/mL (≈ 0.178 µM)

SMILES: C/C=C/C[C@@H](C)[C@@H](O)[C@H]1C(=O)N[C@@H](CC)C(=O)N(C)CC(=O)N(C)[C@@H](CC(C)C)C(=O)N[C@@H](C(C)C)C(=O)N(C)[C@@H](CC(C)C)C(=O)N[C@@H](C)C(=O)N[C@H](COCCOCCOCC(=O)OC(C)C)C(=O)N(C)[C@@H](CC(C)C)C(=O)N(C)[C@@H](CC(C)C)C(=O)N(C)[C@@H](C(C)C)C(=O)N1C
IC50 (Mus musculus [1]): 0.35 µg/mL (≈ 0.249 µM)
IC50 (Mus musculus [2]): 0.53 µg/mL (≈ 0.377 µM)

SMILES: C/C=C/C[C@@H](C)[C@@H](O)[C@H]1C(=O)N[C@@H](CC)C(=O)N(C)CC(=O)N(C)[C@@H](CC(C)C)C(=O)N[C@@H](C(C)C)C(=O)N(C)[C@@H](CC(C)C)C(=O)N[C@@H](C)C(=O)N2CC(=O)OC[C@@H]2C(=O)N(C)[C@@H](CC(C)C)C(=O)N(C)[C@@H](CC(C)C)C(=O)N(C)[C@@H](C(C)C)C(=O)N1C
IC50 (Mus musculus [1]): 0.167 µg/mL (≈ 0.133 µM)
IC50 (Mus musculus [3]): 0.024 µg/mL (≈ 0.0191 µM)

SMILES: C/C=C/C[C@@H](C)[C@@H](O)[C@H]1C(=O)N[C@@H](CC)C(=O)N(C)CC(=O)N(C)[C@@H](CC(C)C)C(=O)N[C@@H](C(C)C)C(=O)N(C)[C@@H](CC(C)C)C(=O)N[C@@H](C)C(=O)N[C@H](COCCOS(=O)(=O)c2ccc(C)cc2)C(=O)N(C)[C@@H](CC(C)C)C(=O)N(C)[C@@H](CC(C)C)C(=O)N(C)[C@@H](C(C)C)C(=O)N1C
IC50 (Mus musculus [1]): 0.05 µg/mL (≈ 0.0353 µM)
IC50 (Mus musculus [3]): 0.014 µg/mL (≈ 0.00988 µM)

SMILES: C/C=C/C[C@@H](C)[C@@H](O)[C@H]1C(=O)N[C@@H](CC)C(=O)N(C)CC(=O)N(C)[C@@H](CC(C)C)C(=O)N[C@@H](C(C)C)C(=O)N(C)[C@@H](CC(C)C)C(=O)N[C@@H](C)C(=O)N2CC(OCC)OC[C@@H]2C(=O)N(C)[C@@H](CC(C)C)C(=O)N(C)[C@@H](CC(C)C)C(=O)N(C)[C@@H](C(C)C)C(=O)N1C (mixture of isomers)
IC50 (Mus musculus [1]): 0.04 µg/mL
IC50 (Mus musculus [3]): 0.01 µg/mL

SMILES: C=C1COC[C@@H]2C(=O)N(C)[C@@H](CC(C)C)C(=O)N(C)[C@@H](CC(C)C)C(=O)N(C)[C@@H](C(C)C)C(=O)N(C)[C@@H]([C@H](O)[C@H](C)C/C=C/C)C(=O)N[C@@H](CC)C(=O)N(C)CC(=O)N(C)[C@@H](CC(C)C)C(=O)N[C@@H](C(C)C)C(=O)N(C)[C@@H](CC(C)C)C(=O)N[C@@H](C)C(=O)N2C1
IC50 (Mus musculus [1]): 0.036 µg/mL (≈ 0.0283 µM)
IC50 (Mus musculus [3]): 0.012 µg/mL (≈ 0.00944 µM)

Now from value to molecule, other results behind:

IC50 (Mus musculus [2]): 0.065 µg/mL (≈ 0.0504 µM)
SMILES: C/C=C/C[C@@H](C)[C@@H](O)[C@H]1C(=O)N[C@@H](CC)C(=O)N(C)CC(=O)N(C)[C@@H](CC(C)C)C(=O)N[C@@H](C(C)C)C(=O)N(C)[C@@H](CC(C)C)C(=O)N[C@@H](C)C(=O)N[C@H](COCC(=O)OC)C(=O)N(C)[C@@H](CC(C)C)C(=O)N(C)[C@@H](CC(C)C)C(=O)N(C)[C@@H](C(C)C)C(=O)N1C
IC50 (Mus musculus [1]): 0.044 µg/mL (≈ 0.0341 µM)

IC50 (Mus musculus [2]): 0.21 µg/mL (≈ 0.158 µM)
SMILES: C/C=C/C[C@@H](C)[C@@H](O)[C@H]1C(=O)N[C@@H](CC)C(=O)N(C)CC(=O)N(C)[C@@H](CC(C)C)C(=O)N[C@@H](C(C)C)C(=O)N(C)[C@@H](CC(C)C)C(=O)N[C@@H](C)C(=O)N[C@H](COCCC2OCCCO2)C(=O)N(C)[C@@H](CC(C)C)C(=O)N(C)[C@@H](CC(C)C)C(=O)N(C)[C@@H](C(C)C)C(=O)N1C
IC50 (Mus musculus [1]): 0.12 µg/mL (≈ 0.09 µM)

IC50 (Mus musculus [2]): 0.087 µg/mL (≈ 0.0676 µM)
SMILES: C/C=C/C[C@@H](C)[C@@H](O)[C@H]1C(=O)N[C@@H](CC)C(=O)N(C)CC(=O)N(C)[C@@H](CC(C)C)C(=O)N[C@@H](C(C)C)C(=O)N(C)[C@@H](CC(C)C)C(=O)N[C@@H](C)C(=O)N[C@H](COCCN=[N+]=[N-])C(=O)N(C)[C@@H](CC(C)C)C(=O)N(C)[C@@H](CC(C)C)C(=O)N(C)[C@@H](C(C)C)C(=O)N1C
IC50 (Mus musculus [1]): 0.11 µg/mL (≈ 0.0854 µM)

IC50 (Mus musculus [2]): 0.009 µg/mL (≈ 0.00705 µM)
SMILES: C/C=C/C[C@@H](C)[C@@H](O)[C@H]1C(=O)N[C@@H](CC)C(=O)N(C)CC(=O)N(C)[C@@H](CC(C)C)C(=O)N[C@@H](C(C)C)C(=O)N(C)[C@@H](CC(C)C)C(=O)N[C@@H](C)C(=O)N[C@H](COCCCO)C(=O)N(C)[C@@H](CC(C)C)C(=O)N(C)[C@@H](CC(C)C)C(=O)N(C)[C@@H](C(C)C)C(=O)N1C
IC50 (Mus musculus [1]): 0.02 µg/mL (≈ 0.0157 µM)
